The source of these data is BindingDB's records for doi:10.1016/j.bmcl.2005.03.058 (Wyeth Research, 2005).

Test [1] deals with T1, UDP-N-acetylenolpyruvoylglucosamine reductase (Escherichia coli (strain K12), UniProt P08373).
T1 sequence (P08373 whole entry): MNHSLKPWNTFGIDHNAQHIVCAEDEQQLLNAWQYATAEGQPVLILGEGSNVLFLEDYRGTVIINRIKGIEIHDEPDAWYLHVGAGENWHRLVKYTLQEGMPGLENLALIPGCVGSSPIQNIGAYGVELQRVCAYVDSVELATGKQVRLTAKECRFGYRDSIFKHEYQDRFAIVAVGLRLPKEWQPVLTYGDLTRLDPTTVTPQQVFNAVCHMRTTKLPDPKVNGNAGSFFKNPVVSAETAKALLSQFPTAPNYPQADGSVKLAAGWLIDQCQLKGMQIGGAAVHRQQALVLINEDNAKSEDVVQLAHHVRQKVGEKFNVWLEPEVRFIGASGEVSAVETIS
The experiment in a line: Inhibitory concentration against MurB enzyme in Escherichia coli. Summed up:
(§1)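 Enzyme (20 nM) preincubated 20 min with inhibitor, then substrates added to final 50 µM EP-UNAG and 100 µM NADPH. Activity followed spectrophotometrically. At least six inhibitor concentrations between 1.5 and 50 µM per compound. IC50 from sigmoid Hill curve fit (0–100).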

The target in test [2] is UDP-N-acetylglucosamine 1-carboxyvinyltransferase (Escherichia coli (strain K12), UniProt P0A749). The experiment in a line: Inhibitory concentration against MurA enzyme in Escherichia coli. In short, it runs like this: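 Enzyme preincubated with inhibitor 10 min at 37 °C before substrates were added. Reaction ran 30 min at 37 °C and was stopped with malachite green reagent (0.03% malachite green, 1.4% ammonium molybdate, 1.3 N HCl) for phosphate read-out.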

For test [3], the target named is T2, UDP-N-acetylenolpyruvoylglucosamine reductase (Staphylococcus aureus, UniProt P61431).
T2 sequence (P61431 whole entry): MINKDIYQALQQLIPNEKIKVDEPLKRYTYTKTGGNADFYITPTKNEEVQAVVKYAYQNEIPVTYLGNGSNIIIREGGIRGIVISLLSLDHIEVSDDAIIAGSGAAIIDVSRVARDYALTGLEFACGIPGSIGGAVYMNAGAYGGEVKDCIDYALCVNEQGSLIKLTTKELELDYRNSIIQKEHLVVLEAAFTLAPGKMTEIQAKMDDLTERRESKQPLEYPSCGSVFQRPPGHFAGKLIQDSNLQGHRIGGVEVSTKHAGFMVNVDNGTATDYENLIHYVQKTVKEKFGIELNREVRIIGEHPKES
The experiment in a line: Inhibitory concentration against MurB enzyme in Staphylococcus aureus. Summed up:
as §1

Each structure is given as a SMILES string.

Chain of UDP-N-acetylglucosamine 1-carboxyvinyltransferase (P0A749 whole entry): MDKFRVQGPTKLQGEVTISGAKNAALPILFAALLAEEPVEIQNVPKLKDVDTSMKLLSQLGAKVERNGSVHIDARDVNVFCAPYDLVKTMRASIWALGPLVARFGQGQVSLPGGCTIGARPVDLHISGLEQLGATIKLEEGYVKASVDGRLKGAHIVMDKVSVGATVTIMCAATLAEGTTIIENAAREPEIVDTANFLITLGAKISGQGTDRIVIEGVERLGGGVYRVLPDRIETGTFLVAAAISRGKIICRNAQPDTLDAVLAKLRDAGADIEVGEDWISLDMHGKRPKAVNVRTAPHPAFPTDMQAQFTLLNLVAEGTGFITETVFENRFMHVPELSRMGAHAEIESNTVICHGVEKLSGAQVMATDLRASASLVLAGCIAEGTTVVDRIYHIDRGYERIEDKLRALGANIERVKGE

`CCC(CC)Cc1c(O)n(-c2ccc(Cl)cc2)n(-c2ccc(Cl)cc2)c1=O` [1,2-Bis-(4-chloro-phenyl)-4-(2-ethyl-butyl)-pyrazolidine-3,5-dione]: the IC50 in test [1] is 50 µM; in test [2], over 50 µM.

On to `O=c1c(Cc2ccccc2)c(O)n(-c2ccc(Cl)cc2)n1-c1ccc(Cl)cc1` [4-Benzyl-1,2-bis-(4-chloro-phenyl)-pyrazolidine-3,5-dione], for which the IC50 in test [1] and in test [2] was over 50 µM in each case.

For `COc1cccc(Cc2c(O)n(-c3ccc(Cl)cc3)n(-c3ccc(Cl)cc3)c2=O)c1` [1,2-Bis-(4-chloro-phenyl)-4-(3-methoxy-benzyl)-pyrazolidine-3,5-dione], the IC50 in test [1] is 50 µM; in test [2] it was over 50 µM.

On to `CCN(CCc1c(O)n(-c2ccc(Cl)cc2)n(-c2ccc(Cl)cc2)c1=O)Cc1ccccc1` [4-[2-(Benzyl-ethyl-amino)-ethyl]-1,2-bis-(4-chloro-phenyl)-pyrazolidine-3,5-dione], for which the IC50 in test [1], in test [3] and in test [2] was over 50 µM in each case.

For `CCN(CC)CCc1c(O)n(-c2ccc(Cl)cc2)n(-c2ccc(Cl)cc2)c1=O` [1,2-Bis-(4-chloro-phenyl)-4-(2-diethylamino-ethyl)-pyrazolidine-3,5-dione], the IC50 in test [1] and in test [2] was over 50 µM throughout.

Turning to `O=c1c(Cc2ccccc2Cl)c(O)n(-c2ccc(Cl)cc2)n1-c1ccc(Cl)cc1` [4-(2-Chloro-benzyl)-1,2-bis-(4-chloro-phenyl)-pyrazolidine-3,5-dione], the IC50 in test [1], in test [3] and in test [2] was over 50 µM throughout.
